This is an account of results in ChEMBL document CHEMBL3085744, “Hepatoprotective prenylaromadendrane-type diterpenes from the gum resin of Boswellia carterii” (J Nat Prod, 2013).

Assay [1] can be described thus: Cytotoxicity against human Bel7402 cells by MTT assay. Format: cell-based. To be noted: Bel-7402. Background: Tetrazolium dyes change colour on reduction, which living cells bring about.
The subject of the next assay is A549. As to the kind of experiment: Cytotoxicity against human A549 cells by MTT assay. Format: cell-based.
A further assay has as its system Neuron. Kind of assay: Neuroprotective activity against MPP+-induced neuronal cell injury in neurons (unknown origin). Format: functional, cell-based.
The nature of assay [2]: Cytotoxicity against human BGC823 cells by MTT assay. Type of assay: cell-based. The settings on record: BGC-823.
Assay [3] has as its system L02. Kind of assay: Hepatoprotective activity against D-galactosamine-induced cell toxicity in human HL-7702 cells assessed as cell survival incubated for 1 hr prior to D-galactosamine-challenge measured after 24 hrs by MTT assay relative to normal cells. Further details: concentration or dose not given beside the values. Type of assay: functional. In outline:
(§1)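 HL-7702 cells (2 × 10^4 per well) precultured 24 h at 37 °C, 5% CO2 in RPMI 1640 with 10% fetal calf serum, penicillin and streptomycin. Test compound (10 μM) added in fresh medium for 1 h, then 25 mM D-galactosamine for 24 h. MTT 0.5 mg/mL 4 h, formazan in DMSO, OD 492 nm. Survival as % of normal; means ± SD, n = 3; bicyclol 10 μM as positive control.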

The next assay concerns A2780. Kind of assay: Cytotoxicity against human A2780 cells by MTT assay. Type of assay: cell-based.
Assay [4] can be described thus: Cytotoxicity against human HCT8 cells by MTT assay. To be noted: HCT-8. Type of assay: cell-based.
Assay [5] in a line: Hepatoprotective activity in human HL-7702 cells assessed as inhibition of D-galactosamine-induced cell toxicity incubated for 1 hr prior to D-galactosamine-challenge measured after 24 hrs by MTT assay relative to control. Format: functional, L02.
In assay [6] the test system is L02. Kind of assay: Hepatoprotective activity against D-galactosamine-induced cell toxicity in human HL-7702 cells assessed as cell survival at 10 uM incubated for 1 hr prior to D-galactosamine-challenge measured after 24 hrs by MTT assay relative to normal cells. Format: functional. The settings on record: read-out: Survival. In outline: as §1

pIC50: −log10 of the molar value. Active and inactive are the calls of the source. The calls are words filed in the database; no cut-off is given here.

As usually defined, the pIC50 is the IC50 on a negative log10 scale, so that one unit is a factor of ten. As to `C=C1CC[C@@H]2[C@H]([C@@H]3[C@H]1CC[C@]3(C)O)[C@@]2(C)CC/C=C(/C)CO`, the pIC50 (in assay [1]; in the assay on A549; in [2]; in the assay on A2780; in assay [4]) was less than 5.00 each time. The result in the assay on Neuron was inactive. In the assay with L02 [3], the Survival is on record as 73%. Besides, the “inhibition (INH)” value in assay [5] is listed as 33.6%.
For `C=C1CC[C@@H]2[C@H]([C@@H]3[C@H]1CC[C@]3(C)O)[C@@]2(C)/C=C/C=C(/C)CO`, the pIC50 (in assay [1]; in the assay with A549; in assay [2]; with A2780; in [4]) was less than 5.00 in each case. In addition, in the assay on Neuron, the outcome was inactive. Moreover, the Survival with L02 [3] is 69%. The “inhibition (INH)” value in assay [5] worked out at 26.1%.
As to `COC(=O)c1cc(OC)c2c(c1-c1c(CO)cc(OC)c3c1OCO3)OCO2` [BICYCLOL], the viability at 10 µM in the assay with L02 [6] came out at 76%. Further, the “inhibition (INH)” value in assay [5] is on record as 42.5%.
For the compound `C=C1CC[C@@H]2[C@H]([C@@H]3[C@H]1CC[C@]3(C)O)[C@@]2(C)C[C@H]1C=C(C)C(=O)O1`, the pIC50 (in [1]; with A549; in [2]; in the assay on A2780; in assay [4]) was less than 5.00 each time. For the same compound, in the assay with Neuron, the outcome was inactive. Moreover, the Survival in the assay with L02 [3] was 68%. Besides, in [5], the “inhibition (INH)” value is on record as 24.3%.
For the compound `C=C1CC[C@@H]2[C@H]([C@H]3[C@H](C)CC[C@@H]13)[C@@]2(C)C[C@H](O)/C=C(/C)CO`, the pIC50 (in assay [1]; in the assay with A549; in [2]; with A2780; in [4]) was less than 5.00 in each case. Also, the outcome with Neuron was inactive. Moreover, in the assay on L02 [3], the Survival turned out to be 73%. Moreover, the “inhibition (INH)” value in [5] is given as 36.3%.
Regarding `C=C1CC[C@@H]2[C@H]([C@@H]3[C@H]1CC[C@]3(C)O)[C@@]2(C)/C=C/C=C(\C)C=O`, the pIC50 (in assay [1]; with A549; in [2]; with A2780; in assay [4]) was less than 5.00 each time. In addition, the outcome in the assay on Neuron was inactive. The Survival in the assay with L02 [3] came out at 88%. For the same compound, the “inhibition (INH)” value in assay [5] came out at 69.6%.
`C=C1CC[C@@H]2[C@H]([C@@H]3[C@H]1CC[C@]3(C)O)[C@@]2(C)C[C@@H]1C=C(C)C(=O)O1`: the pIC50 (in [1]; with A549; in assay [2]; in the assay with A2780; in assay [4]) was less than 5.00 in each case. For the same compound, the outcome with Neuron was inactive. Besides, in the assay on L02 [3], the Survival is 73%. Besides, the “inhibition (INH)” value in assay [5] came to 33.6%.
Regarding `C=C1CC[C@@H]2[C@H]([C@@H]3[C@H]1CC[C@]3(C)O)[C@@]2(C)C(/C=C/C(C)(C)O)OC` (stereo not given in full), the pIC50 (in [1]; with A549; in assay [2]; in the assay on A2780; in assay [4]) was less than 5.00 throughout. In addition, the result in the assay with Neuron was inactive.
For the compound `C=C1CC[C@@H]2[C@H]([C@@H]3[C@H]1CC[C@]3(C)O)[C@@]2(C)C/C=C/C(C)(C)O`, the pIC50 (in [1]; in the assay on A549; in assay [2]; in the assay on A2780; in [4]) was less than 5.00 throughout. Moreover, in the assay with Neuron, the outcome was inactive. Also, the Survival with L02 [3] turned out to be 70%. Moreover, in assay [5], the “inhibition (INH)” value is reported as 27%.
In the case of `C=C1CC[C@@H]2[C@H]([C@@H]3[C@H]1CC[C@]3(C)O)[C@@]2(C)[C@@H]1C(=O)C(C)=C[C@H]1O`, the pIC50 (in assay [1]; in the assay with A549; in [2]; in the assay on A2780; in assay [4]) was less than 5.00 each time. Besides, the result with Neuron was inactive.
